From paper PMC6219460 (SLAS discovery : advancing life sciences R & D, 2017)
Like-named read-outs stand apart in the source and are kept apart here.

Tests used:
[1] = molecular target: T1, human CB2 receptor (Homo sapiens, UniProt P34972); assay type: binding; settings: for selectivity for CB2 versus CB1 (in words): from radioligand binding at CB2 and CB1
[2] = molecular target: human CB1 receptor (Homo sapiens, UniProt P21554); assay type: binding; settings: for inhibition of [3H]CP 55,940 binding to CB1 receptors (in words): concentrations up to 10 μM
human CB1 receptor, sequence (P21554 whole entry): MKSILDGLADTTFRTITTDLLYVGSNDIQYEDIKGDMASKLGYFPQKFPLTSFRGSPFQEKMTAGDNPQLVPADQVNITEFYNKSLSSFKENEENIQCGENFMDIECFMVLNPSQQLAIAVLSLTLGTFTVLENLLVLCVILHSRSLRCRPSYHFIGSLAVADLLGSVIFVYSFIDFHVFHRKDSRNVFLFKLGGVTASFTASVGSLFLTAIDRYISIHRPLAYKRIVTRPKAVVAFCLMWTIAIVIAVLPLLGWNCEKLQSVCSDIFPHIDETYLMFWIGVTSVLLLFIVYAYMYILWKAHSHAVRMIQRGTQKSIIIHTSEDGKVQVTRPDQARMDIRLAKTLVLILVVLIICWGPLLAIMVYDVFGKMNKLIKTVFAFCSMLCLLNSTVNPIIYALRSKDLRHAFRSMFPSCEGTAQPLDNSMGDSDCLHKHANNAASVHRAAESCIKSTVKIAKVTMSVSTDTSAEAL

[3] = molecular target: T1, human CB2 receptor; test: [35S]GTPγS binding assay, HEK293 membranes expressing CB2; assay type: biochemical; settings: 10 μM GDP
Summary of the method: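 HEK293 membranes expressing recombinant human CB2 (8 µg/well) were incubated with 0.1 nM [35S]GTPγS, 10 µM GDP, 0.1% (w/v) BSA and test compound (typically 1 nM–10 µM) in 50 mM Tris-HCl pH 7.4, 3 mM MgCl2, 0.2 mM EGTA, 100 mM NaCl. Nonspecific binding was set with 10 µM unlabeled GTPγS. Reactions were stopped by filtration. Duplicates, three experiments.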

[4] = Ki (μM) CB2, [3H]CP 55,940 tracer at 1.5 nM
[5] = read-out: log (Ki, Molar) CB1 (converted), [3H]CP 55,940 tracer at 1.5 nM
[6] = EC50 GTPγS binding, 0.1 nM [35S]GTPγS
[7] = log (EC50, Molar) GTPγS binding CB2, 0.1 nM [35S]GTPγS

T1 sequence (P34972 whole entry): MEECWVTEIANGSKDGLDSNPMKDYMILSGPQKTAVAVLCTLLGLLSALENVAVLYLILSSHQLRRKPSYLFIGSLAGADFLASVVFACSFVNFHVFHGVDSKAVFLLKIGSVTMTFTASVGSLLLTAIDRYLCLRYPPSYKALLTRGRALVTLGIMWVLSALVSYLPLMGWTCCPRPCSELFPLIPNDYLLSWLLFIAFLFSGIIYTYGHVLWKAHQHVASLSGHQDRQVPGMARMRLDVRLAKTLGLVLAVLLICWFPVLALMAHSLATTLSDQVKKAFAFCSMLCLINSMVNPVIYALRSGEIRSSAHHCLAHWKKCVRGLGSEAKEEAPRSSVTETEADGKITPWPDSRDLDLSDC

Ki [1, 4] [µM] | selectivity for CB2 versus CB1 (in words) [1] | Ki ([1]; log (Ki, Molar) CB2, [3H]CP 55,940 tracer at 1.5 nM) [µM] | Ki [2] [nM] | inhibition of [3H]CP 55,940 binding to CB1 receptors (in words) [2] | Ki [2, 5] [nM] | EC50 [3, 6] [nM] | EC50 [3, 7] [nM] | Compound
0.2 | selectively bind CB2 receptors | 0.251 | > 10000 | no detectable inhibition | > 10000 | 80 |  | CC1CCN(C(NC(=O)c2ccc(C(C)(C)C)cc2)C(Cl)(Cl)Cl)CC1 (stereo not drawn) [Compound 4, 4-(tert-butyl)-N-(2,2,2-trichloro-1-(4-methylpiperidin-1 yl)ethyl)benzamide]
2.3 | selectively bind CB2 receptors |  | > 10000 | no measurable inhibition | > 10000 | 500 |  | CC(C)c1cc(C2CCCN2C(=O)c2cc(-c3ccc4c(c3)OCO4)on2)no1 (stereo not drawn) [Compound 1, (5-(benzo[d][1,3]dioxol-5-yl)isoxazol-3-yl)(2-(5-isopropylisoxazol-3-yl)pyrrolidin-1-yl)methanone]
0.8 | only weakly selective |  | 1600 |  |  |  | 39.8 | CCc1c(C)sc(NC(=O)C(Sc2ccccc2)c2ccccc2)c1C(=O)OC (stereo not drawn) [Compound 3, methyl 4-ethyl-5-methyl-2-(2-phenyl-2 (phenylthio)acetamido)thiophene-3-carboxylate]
1.1 | only weakly selective |  | 1800 |  |  |  | 501 | c1ccc(Nc2nc3ccccc3nc2Nc2ccccc2)cc1 [Compound 2, N2,N3-diphenylquinoxaline-2,3-diamine]
